Screening results as filed in PubChem BioAssay.
KCNK9 block: KCNK9 potassium channel inhibitors, primary screen, HEK293 cells, thallium flux; Potassium channel subfamily K member 9 (Homo sapiens), Q9NPC2; FluxOR thallium flux fluorescence; stronger effect = lower value; B-score at 10 µM; 310,000 compounds, 1.2% hits;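 active = ratio B-score over 3 SD below the library mean, with starting fluorescence within 5 SD of its mean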;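 also: negative B-score means less thallium flux so channel inhibition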
Cl transport mod: KCC2 cotransporter modulators, thallium flux, primary screen, cell-based, HEK293 KCC2, FluoZin-2 fluorescence, MLSMR | KCC2 cells, thallium flux FluoZin-2 fluorescence | B-score of Tl+ flux slope (higher = more flux/activation; lower = inhibition) at 10 µM | 190,000 compounds, 2.2% hits | AID 1456, 2008;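 active = thallium flux slope and its plate-corrected score both differing from the plate sample mean at a set confidence after two filtering rounds, in either direction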;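 also: slope of fluorescence scaled to starting intensity during 10 to 20 s after thallium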
KCNQ1 block: inhibitors of human KCNQ1 channel, primary screen, cell-based, thallium flux, high-throughput | B-score at 10 µM | AID 2642, 2010 | 310,000 compounds, 1.3% hits | Potassium voltage-gated channel subfamily KQT member 1 (Homo sapiens), P51787 | CHO-K1 KCNQ1, FluxOR thallium flux fluorescence; stronger effect = higher value;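 active = compounds whose thallium flux B-score, printed positive for inhibition, exceeds three library SD while starting fluorescence stays within three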;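 also: channel opened by potassium depolarization with thallium stimulus after 20 min compound exposure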
KCNQ1 act: potentiators or activators of KCNQ1 channel, primary screen, cell-based, thallium flux, high-throughput; CHO-K1 KCNQ1, thallium flux FluxOR fluorescence; stronger effect = higher value; 310,000 compounds, 0.35% hits; B-score at 10 µM;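 active = fluorescence ratio B-score, a plate-corrected score, at least three library SD, with initial intensity B-score within 5 SD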
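Assay system: CHO-K1 cells stably expressing KCNQ1; Medium: assay buffer with matched DMSO; Also added: K+/Tl+ depolarizing stimulus; Dosing: single dose; Timing: dye 90 min, compound 20 min, room temperature; Measured by: kinetic FluxOR thallium fluorescence, 10-s 1-Hz baseline, 110-s post-stimulus read; Read-out: peak-minus-minimum fluorescence over initial fluorescence, negative-control normalized, B-scored.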
hERG protect: hERG rescue from dofetilide block, primary screen, cell-based, CHO-hERG, FluxOR thallium flux, dofetilide IC70; dofetilide IC70 present; activation (rescue from dofetilide block), less the hit threshold, % at 10 µM; 310,000 compounds, 0.51% hits;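 active = activation above the mean of controls blocked by dofetilide plus 5 SD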;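 also: thallium influx through hERG after potassium depolarization seen as dye fluorescence rise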
KCNK3 block: human KCNK3 channel inhibitors, primary screen, CHO cells, FluxOR thallium flux, B-score; Potassium channel subfamily K member 3 (Homo sapiens), O14649; AID 602410, 2012; FluxOR fluorescence; stronger effect = lower value; B-score at 10 µM; 340,000 compounds, 0.84% hits;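 active = B-score under library mean minus 4 SD, starting fluorescence ratio at most library mean plus 5 SD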;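 also: more negative B-score means stronger inhibition of thallium flux through KCNK3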
KCNQ1 block val: KCNQ1 potassium channel inhibitors, confirmation, cell-based, Tl flux, duplicate. shares compounds with KCNQ1 block. KCNQ1 cell line, FluxOR thallium flux fluorescence. inhibition, % at 10 µM. 1,600 compounds, 93% hits. AID 588353, 2011;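 active = primary screen active, with duplicate mean exceeding buffer control mean plus 3 SD of buffer wells, cut at about 28% in these data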
CHO KCNQ1 ctr: thallium flux effects in parental CHO cells, counter-screen for KCNQ1 inhibitor project, cell-based, Tl flux. shares compounds with KCNQ1 block. parental CHO-K1, FluxOR thallium flux fluorescence ratio; stronger effect = lower value; zero means no signal rise above baseline. fluorescence ratio (Tl flux) at 10 µM. 1,600 compounds, 21% hits;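 active = mean of duplicate thallium-flux fluorescence ratios in parental host cells more than 5 SD below the buffer control mean, cut at about 0.38 in these data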;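 also: ratio is peak minus minimum fluorescence divided by baseline fluorescence; actives read low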
KCNQ1 APC inh: KCNQ1 channel inhibitors, confirmation, orthogonal assay, cell-based, automated electrophysiology; shares compounds with KCNQ1 block; KCNQ1-CHO cells, automated patch clamp current; calls only at 10 µM; 490 compounds, 20% hits;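 active = KCNQ1 current drop exceeding 3 SD of negative control wells, seen in both duplicate runs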;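 also: steady state current during a 2 s step from -80 to +40 mV; negative values mean current inhibition and positive values mean potentiation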
KCNQ2 spec: KCNQ2 channel inhibition, selectivity assay for KCNQ1 inhibitor project, cell-based | shares compounds with KCNQ1 block | KCNQ2 cells, FluxOR thallium flux fluorescence | inhibition, % at 10 µM | 1,600 compounds, 71% hits | AID 651746, 2012;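 active = mean percent inhibition of the KCNQ2 thallium signal more than 5 SD above the buffer-only control wells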;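 also: KCNQ2 expressed in CHO cells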
KCNQ1 KCNE1 spec: KCNQ1/KCNE1 channel inhibition, selectivity assay for KCNQ1 inhibitor project, CHO-K1 cells, thallium flux, FluxOR. shares compounds with KCNQ1 block. FluxOR thallium flux fluorescence. inhibition, % at 10 µM. 1,600 compounds, 77% hits. AID 652147, 2013;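 active = mean percent inhibition of duplicate wells above the buffer-only control mean plus 3 SD of those controls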
Target sequence (P51787 whole entry, looked up): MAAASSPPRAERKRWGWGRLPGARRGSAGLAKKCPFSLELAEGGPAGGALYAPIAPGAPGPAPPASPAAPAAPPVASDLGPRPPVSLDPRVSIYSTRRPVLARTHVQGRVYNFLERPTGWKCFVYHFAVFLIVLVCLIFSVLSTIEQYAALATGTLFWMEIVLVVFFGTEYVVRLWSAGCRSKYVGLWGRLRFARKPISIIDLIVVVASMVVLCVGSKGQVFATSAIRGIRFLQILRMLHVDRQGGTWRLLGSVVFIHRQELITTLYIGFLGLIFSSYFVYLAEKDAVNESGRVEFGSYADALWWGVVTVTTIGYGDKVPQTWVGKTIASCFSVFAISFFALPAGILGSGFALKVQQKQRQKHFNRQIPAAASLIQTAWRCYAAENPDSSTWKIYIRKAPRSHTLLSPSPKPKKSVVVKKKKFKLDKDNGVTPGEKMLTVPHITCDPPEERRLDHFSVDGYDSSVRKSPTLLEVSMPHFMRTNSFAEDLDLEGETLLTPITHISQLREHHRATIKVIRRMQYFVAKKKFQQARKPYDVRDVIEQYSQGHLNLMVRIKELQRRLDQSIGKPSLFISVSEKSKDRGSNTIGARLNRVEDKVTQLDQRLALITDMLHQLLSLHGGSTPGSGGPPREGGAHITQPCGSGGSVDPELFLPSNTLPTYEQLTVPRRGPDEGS
Each line names hits and unclear results; the compound was inactive in the other large screens (follow-up assays come after a bar, where shown). This is a sample that favours compounds with a hit; in the whole collection about 4.1% have one here.

COc1ccc(-c2nc(N3CCCCCC3)sc2C(=O)c2ccccc2)cc1	KCNQ1 block 7 | KCNQ1 block val 55.5 | CHO KCNQ1 ctr inactive | KCNQ2 spec 105.0% | KCNQ1 KCNE1 spec 86.0%
CCOc1ccc(NC(=O)Nc2nc(SCC)ns2)cc1	KCNQ1 block 10 (no result: Cl transport mod) | KCNQ1 block val 80 | CHO KCNQ1 ctr inactive | KCNQ2 spec inactive | KCNQ1 KCNE1 spec 36%
N#Cc1c(C(F)(F)F)cc(-c2ccc(F)cc2)[nH]c1=O	KCNQ1 block 11 | KCNQ1 block val 39.5 | CHO KCNQ1 ctr inactive | KCNQ2 spec inactive | KCNQ1 KCNE1 spec inactive
CC(C)(C)c1cc(N)n2nc(C(C)(C)C)cc2n1	KCNQ1 block 11 | KCNQ1 block val 96 | CHO KCNQ1 ctr inactive | KCNQ1 APC inh active | KCNQ2 spec inactive | KCNQ1 KCNE1 spec 122%
S=C(NCCc1ccccc1)NCc1cccc(Cl)c1	KCNQ1 block 9 (no result: Cl transport mod) | KCNQ1 block val 62 | CHO KCNQ1 ctr inactive | KCNQ2 spec 104% | KCNQ1 KCNE1 spec 46%
NC(=O)c1nsc(C(=O)N(c2cccc(F)c2)C(C(=O)NCC2CCCO2)c2c[nH]c3ccccc23)c1N (configuration not stated)	none (no result: Cl transport mod)
CCOC(=O)c1ccccc1NC(=O)CSc1ccc(-c2ccccn2)nn1	none (no result: Cl transport mod)
Cc1ccc(N=Nc2c(N)[nH]n3c(=O)cc(-c4ccccc4)nc23)cc1	KCNQ1 block 9 | KCNQ1 block val 46 | CHO KCNQ1 ctr inactive | KCNQ2 spec inactive | KCNQ1 KCNE1 spec 87%
COc1ccc(-n2c(-c3ccc(Cl)cc3)c[nH]c2=S)cc1	none (no result: Cl transport mod)
CN1/C(=C\C=C(C#N)C#N)C(C)(C)c2ccccc21	KCNQ1 block 26 | KCNQ1 block val active | CHO KCNQ1 ctr 0.015 | KCNQ2 spec inactive | KCNQ1 KCNE1 spec inactive
CN(CC(=O)Nc1cccc(S(=O)(=O)N2CCCC2)c1)CC(=O)Nc1ccc(F)c(F)c1F	none (no result: KCNK9 block, Cl transport mod, KCNQ1 block, KCNQ1 act, hERG protect)
Cc1cc(N2CCC(C)CC2)nc(NCc2ccccc2)n1	KCNQ1 block 7 | KCNQ1 block val 46 | CHO KCNQ1 ctr inactive | KCNQ2 spec inactive | KCNQ1 KCNE1 spec inactive
Cn1c2ccccc2c2cc(/C=C(\NC(=O)c3ccccc3)C(=O)O)ccc21	none
CCN(CC)S(=O)(=O)c1cc(C)ccc1NC(=S)Nc1cccnc1	KCNQ1 block 10 | KCNQ1 block val 68.5 | CHO KCNQ1 ctr inactive | KCNQ2 spec 61.3% | KCNQ1 KCNE1 spec 47.5%
CCCn1c2c(c(O)c(C(=O)Nc3ccc(OC)cc3)c1=O)CCCC2	KCNQ1 block 7 (no result: Cl transport mod) | KCNQ1 block val 94 | CHO KCNQ1 ctr inactive | KCNQ1 APC inh inactive | KCNQ2 spec 78% | KCNQ1 KCNE1 spec 104%
Cc1ncc(CO)c(CNc2ccc(Oc3ccccc3)cc2)c1O	none (no result: Cl transport mod)
CCNS(=O)(=O)c1ccc2c3c(cccc13)C(=O)N2	none
CCOC(=O)c1c(C)c(C)n(Cc2cccc(OC)c2OC)c1C	none
O=C(NC1CCCCC1)C(c1cccnc1)N(C(=O)c1ccc(Cl)nc1)C1CCCCC1 (configuration not stated)	KCNQ1 block 22 | KCNQ1 block val inactive | CHO KCNQ1 ctr inactive | KCNQ2 spec inactive | KCNQ1 KCNE1 spec inactive
CCN(CC)S(=O)(=O)c1cccc(C(=O)NC2CCCCC2)c1	none (no result: Cl transport mod)
CN(c1ccccc1)S(=O)(=O)c1ccc(NC(=O)c2ccc(F)cc2)cc1	KCNQ1 block 7 (no result: Cl transport mod) | KCNQ1 block val 90.5 | CHO KCNQ1 ctr inactive | KCNQ1 APC inh inactive | KCNQ2 spec 117.0% | KCNQ1 KCNE1 spec 131.0%
CCCCNc1cc(C)nc(NCc2ccccc2)n1	KCNQ1 block 10 | KCNQ1 block val 96 | CHO KCNQ1 ctr inactive | KCNQ1 APC inh active | KCNQ2 spec inactive | KCNQ1 KCNE1 spec 77%
CS(=O)(=O)n1nc(-c2ccc(Cl)cc2)nc1N	none
O=C(Nc1ccc(Br)cc1)c1cccc(S(=O)(=O)Nc2cnc3ccccc3c2)c1	KCNQ1 block 6 | KCNQ1 block val 139 | CHO KCNQ1 ctr inactive | KCNQ2 spec inactive | KCNQ1 KCNE1 spec 58%
C[C@@H]1CN([C@@H](C)CO)C(=O)c2cccc(NC(=O)C3CCCCC3)c2O[C@@H]1CN(C)C(=O)NC1CCCCC1	none (no result: KCNK9 block, Cl transport mod, KCNQ1 block, KCNQ1 act, hERG protect)
O=C(Nc1ccccc1OC(=O)c1ccccc1)c1ccccc1	none (no result: KCNK9 block, Cl transport mod, KCNQ1 block, KCNQ1 act, hERG protect)
COCC(=O)Nc1cc(=O)n(C)c(=O)n1C	none
C/C(CCc1oc2ccccc2c1-c1ccc(C)o1)=N/O	none
COC(=O)C(Cc1ccc(O)cc1)NC(=O)C12CC3CC(CC(C3)C1)C2 (configuration not stated)	KCNQ1 block 14 | KCNQ1 block val 43.5 | CHO KCNQ1 ctr inactive | KCNQ2 spec inactive | KCNQ1 KCNE1 spec inactive
CCCN(Cc1ccccc1)C(=S)Nc1ccc(F)cc1	none
CC(C)(C)OC(=O)NCCCCCNC(=O)c1ncn(Cc2ccccc2)c1C(=O)NCCCCCNC(=O)OC(C)(C)C	none (no result: KCNK9 block, Cl transport mod, KCNQ1 block, KCNQ1 act, hERG protect)
C=CC[C@H](CC(=O)OC(C)(C)C)C(=O)OC[C@@H]1CCCN1C(=O)[C@H](CC=C)CC(=O)N[C@H](CO)Cc1ccccc1	none (no result: KCNK9 block, Cl transport mod, KCNQ1 block, KCNQ1 act, hERG protect)
CN(Cc1ccccc1)C(=O)COC(=O)c1ccccc1NS(=O)(=O)c1cccc(N)c1	none
